# An excerpt weighted towards active compounds, which were near 2.6% of everything screened.
# ABHD5 PLIN5 PPI – ABHD5-PLIN5 interaction inhibitors, primary screen, cell lysate, split luciferase complementation, luminescence. Split G. princeps luciferase complementation, 4 h. Perilipin-5 (Homo sapiens) + 1-acylglycerol-3-phosphate O-acyltransferase ABHD5 (Homo …. 360,000 compounds, 0.78% hits. inhibition, % at 4 µM;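 active = inhibition above the mean inhibition across every tested compound plus 3 SD, cut at about 22% in these data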;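 note: 0% = DMSO only wells and the 100% control is not disclosed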
# Target sequence (Q00G26 whole entry, looked up): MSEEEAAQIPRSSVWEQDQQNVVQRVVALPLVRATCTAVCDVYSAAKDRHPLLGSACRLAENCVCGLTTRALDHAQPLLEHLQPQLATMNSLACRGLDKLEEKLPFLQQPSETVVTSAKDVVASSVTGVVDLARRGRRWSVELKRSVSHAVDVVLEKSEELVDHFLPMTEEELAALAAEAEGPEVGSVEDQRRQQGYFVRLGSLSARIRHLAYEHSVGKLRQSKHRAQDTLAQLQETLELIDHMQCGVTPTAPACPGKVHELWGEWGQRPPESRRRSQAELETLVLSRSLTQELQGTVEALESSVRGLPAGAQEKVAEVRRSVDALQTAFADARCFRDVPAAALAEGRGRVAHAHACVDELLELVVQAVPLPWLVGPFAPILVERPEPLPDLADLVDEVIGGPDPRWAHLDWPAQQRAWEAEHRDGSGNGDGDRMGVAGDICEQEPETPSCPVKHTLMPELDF
# Target sequence (Q8WTS1 whole entry, looked up): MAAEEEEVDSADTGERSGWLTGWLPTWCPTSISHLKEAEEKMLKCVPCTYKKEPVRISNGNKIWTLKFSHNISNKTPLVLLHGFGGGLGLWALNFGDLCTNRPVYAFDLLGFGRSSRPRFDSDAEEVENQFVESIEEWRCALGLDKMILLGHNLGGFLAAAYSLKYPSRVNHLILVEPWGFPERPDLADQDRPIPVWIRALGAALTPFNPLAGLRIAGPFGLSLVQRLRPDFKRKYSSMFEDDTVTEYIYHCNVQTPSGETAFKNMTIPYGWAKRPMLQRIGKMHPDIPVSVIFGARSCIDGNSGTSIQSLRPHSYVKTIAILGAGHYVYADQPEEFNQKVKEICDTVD
# NadD block – inhibitors of S. aureus NadD, primary screen, biochemical, colorimetric, uHTS. Nicotinate-nucleotide adenylyltransferase NadD (Staphylococcus aureus N315). purified NadD enzyme, colorimetric absorbance read-out. inhibition, % at 20 µM. 360,000 compounds, 0.78% hits. AID 602399, 2012; in the data active = inhibition above about 26%
# core dimer inh – inhibitors of HCV core protein dimerization, primary screen, biochemical, TR-FRET, high-throughput. TR-FRET GST/Flag-core106 dimerization, 1536-well. inhibition, % at 5 µM. 300,000 compounds, 0.33% hits. AID 1899, 2009;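 active = inhibition above the mean of all tested compounds plus 3 SD, set per screening campaign, cut at about 45% in these data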
#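 Test system: GST/Flag-tagged HCV core106 proteins; Medium: KF-containing HEPES buffer, pH 7.45, DTT, CHAPS, BSA; Times: compound-protein-antibody incubation 4 h at 22.5 °C; Detection: TR-FRET 671 and 617 nm emission; Benchmarks: wells lacking GST-core106 and wells with excess unlabelled core106.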
# rCAG binder – binders of r(CAG) RNA repeats, primary screen, biochemical, fluorescence | inhibition, % at 3 µM | r(CAG) RNA repeat, TO-PRO-1 dye displacement fluorescence | 370,000 compounds, 1.3% hits | AID 651821, 2012;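 active = inhibition above the plate cutoff, the mean of all test compounds on that plate plus 3 SD, cut at about 35% in these data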;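 note: 0% = DMSO alone and 100% = 100 µM mitoxantrone as full dye displacement; higher means more dye released from RNA so lower well fluorescence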
# rCAG bind conf – small molecules binding CAG repeat RNA – biochemical, fluorescence, confirmation | shares compounds with rCAG binder | r(CAG) RNA repeat, TO-PRO-1 dye displacement fluorescence | inhibition, % at 3 µM | 4,300 compounds, 70% hits | AID 652065, 2013;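 active = inhibition above a per-plate cutoff, the mean inhibition of sample wells plus 3 SD, cut at about 35% in these data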;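 note: loss of TO-PRO-1 fluorescence as compound displaces dye from 1x1 AA loop RNA; 0% = DMSO only wells and 100% = 100 µM mitoxantrone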
# dCAG dye counter – displacement of TO-PRO-1 from CAG DNA duplex, counter-screen for rCAG RNA repeat binder project, biochemical, fluorescence, TO-PRO-1 dye, d(CAG) DNA oligo; shares compounds with rCAG binder; d(CAG) DNA oligo TO-PRO-1 dye displacement; inhibition, % at 3 µM; 4,300 compounds, 94% hits;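 active = inhibition above its plate's cutoff, the mean test-well inhibition plus 3 SD, cut at about 4.8% in these data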;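 note: 0% = DNA dye mix with DMSO and 100% = 100 µM mitoxantrone; hits displace the dye from DNA and so lower well fluorescence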
# DNA CAG DR – inhibitors of DNA CAG/GTC TO-PRO-1 complex, dose response, counter-screen for rCAG RNA repeat binder project, biochemical, fluorescence, TO-PRO-1 dye; shares compounds with rCAG binder; DNA CAG/GTC duplex TO-PRO-1 dye displacement fluorescence; IC50, µM; 250 compounds, 20% hits; AID 686960, 2013; in the data active = IC50 below about 10 µM
# Starred values were filed as active, the others as inactive; i = inactive; . = no result shown.
SMILES,ABHD5 PLIN5 PPI,NadD block,core dimer inh,rCAG binder,rCAG bind conf,dCAG dye counter,others
COc1cccc(/C=N/NC(=O)c2ccc(-c3ccccc3)cc2)c1O,-3,15,17,9,.,.,
Cc1cc(NS(=O)(=O)c2ccc(NC(=S)NC(=O)c3ccccc3)cc2)no1,-5,-3,6,26,.,.,
O=C(N[C@@H](Cc1ccccc1)C(=O)N[C@@H](Cc1ccccc1)C(=O)O)OCc1ccccc1,7,-4,4,9,.,.,
S=c1[nH]nc(-c2ccco2)n1/N=C/c1ccc(Cl)cc1Cl,-4,23,3,35*,64*,19*,
O=C(O)c1ccc(NC(=O)c2cn(-c3ccccc3)nc2-c2ccc(Br)cc2)cc1,2,10,26,82*,68*,28*,
CC(=O)c1cccc(NC(=O)C(OC(=O)c2ccccc2NS(=O)(=O)c2cccs2)c2ccccc2)c1 (configuration not stated),4,8,39,43*,36*,17*,
CC(C)(C)N1Cc2nnn(Cc3ccccc3)c2-c2cc(N3CCCCC3)ccc2S1(=O)=O,.,.,.,2,.,.,
CC(C)c1cc(C(C)C)c(S(=O)(=O)NCC(=O)N2CCN(c3ncccn3)CC2)c(C(C)C)c1,.,.,.,2,.,.,
O=C(O)c1cccc(NC(=O)c2cn(-c3ccccc3)nc2-c2ccc([N+](=O)[O-])cc2)c1,-3,-2,9,14,.,.,
C[C@H](CO)N1C[C@H](C)[C@@H](CN(C)C(=O)Nc2cccc(C(F)(F)F)c2)OCc2cn(nn2)CCCC1=O,.,.,.,0,.,.,
COc1ccc(C=C2SC(=S)N(CCCC(=O)Nc3ccc(C(=O)O)c(O)c3)C2=O)cc1OC,-5,23,.,80*,75*,41*,
O=C(O)CCN1C(=O)/C(=C\c2cccc(OCc3ccccc3)c2)SC1=S,12,7,21,7,.,.,
O=S(=O)(Nc1ccc(N=Nc2ccc(O)c3ccccc23)cc1)c1ccccc1,12,26,16,67*,65*,32*,
O=C1CCCC(=O)N1c1ccc(F)cc1,1,-7,0,4,.,.,
O=C(O)c1cccc(S(=O)(=O)Nc2ccc(OCc3ccccc3)cc2)c1,-3,-5,0,41*,17,4,
O=S(=O)(Nc1nc(-c2ccccc2)cs1)c1cccc(C(F)(F)F)c1,-6,2,-16,78*,57*,22*,
Cc1[nH]n(-c2ccccc2)c(=O)c1N=Nc1ccccc1C(=O)O,8,-5,5,33,.,.,
CCOc1cc(/C=C2/SC(=O)N(CC(=O)N3CCc4ccccc4C3)C2=O)ccc1OCC(=O)O,15,21,19,57*,60*,21*,
Cc1nn(-c2ccccc2)c(Cl)c1/C=N/Nc1ccc(S(=O)(=O)Nc2ccccc2C(=O)O)cc1[N+](=O)[O-],0,20,19,52*,92*,65*,
c1ccc(N2[C@@H]3c4ccccc4C[C@H]2c2ccccc23)cc1,-6,.,.,3,.,.,
CCC(CC)(CC(=O)Nc1cccc(/C=C/c2nc(C3CCC3)cs2)c1)C(=O)O,.,.,.,46*,55*,18*,
N#Cc1c(SCC(=O)Nc2ccc(Cl)cc2Cl)sc2c(O)cc(=O)[nH]c12,-1,6,2,44*,27,13*,
Cn1c(SCC(=O)Nc2ccccc2)nc(O)cc1=O,5,2,-3,37*,7,5.0*,
CCCSc1nc(O)c(C(c2ccc(OC)c(O)c2)c2c(O)nc(SCCC)n(C)c2=O)c(=O)n1C,4,18,-3,46*,40*,13*,
COc1ccc(-c2cc(=O)oc3c(C)c(OCC(=O)N[C@@H](Cc4ccc(O)cc4)C(=O)O)ccc23)cc1,9,9,3,47*,46*,13*,
SMILES,ABHD5 PLIN5 PPI,NadD block,core dimer inh,rCAG binder,rCAG bind conf,dCAG dye counter,others
Cc1noc(NS(=O)(=O)c2ccc(NC(=O)CCC3CCCCC3)cc2)c1C,2,2,7,45*,46*,8.6*,DNA CAG DR=>30
O=C1NC(=NCc2ccccc2)S/C1=C\c1ccccc1,5,0,-4,7,.,.,
N#Cc1[nH]nc2nc[nH]c(=O)c12,.,.,.,1,.,.,
O=[N+]([O-])c1c(NCCCO)cc(SCc2ccco2)c2nonc12,2,1,10,47*,6,2,
COc1cc(/C=C2/C(=O)N(c3ccc(C)c(C)c3)N=C2C)cc([N+](=O)[O-])c1O,-16,-4,-9,37*,46*,12*,
O=C(O)CCN1C(=O)c2ccc(NC(=O)C(c3ccccc3)c3ccccc3)cc2C1=O,2,-13,0,48*,35*,8.0*,
CCOC(=O)c1c(NC(=O)COC(=O)c2cnccn2)sc(C(=O)NC)c1C,4,-7,-2,3,.,.,
CCCS(=O)(=O)c1c(S(=O)(=O)CCC)c2c(N)cccn2c1C(=O)c1ccc(F)cc1,-8,12,12,45*,21,10*,
CCN1C(=O)C(C)C=C(C)C=C1C (configuration not stated),-2,-10,.,2,.,.,
C#CCOc1ccccc1C(=O)NNc1ccc([N+](=O)[O-])cc1[N+](=O)[O-],.,.,.,3,.,.,
N#Cc1c(SCC(=O)Nc2nc3ccccc3s2)sc2c(O)cc(=O)[nH]c12,-19,18,.,63*,60*,26*,DNA CAG DR=9.3*
CCOc1cc(C(=O)Nc2ccc(S(=O)(=O)Nc3nnc(CC)s3)cc2)cc(OCC)c1OCC,-2,12,15,63*,67*,28*,
O=C(c1ccccc1)C12COc3ccccc3C1ON=C2c1ccccc1 (configuration not stated),.,.,.,3,.,.,
FC(F)(F)c1ccc(Cn2ccc3ccc(-c4ccc5ccn(Cc6ccccc6)c5c4)cc32)cc1,.,.,.,26,.,.,
C=CCN1C(=O)[C@@H](CC(=O)NCc2ccc(OC)c(OC)c2)[C@]2(C(=O)OCC)CCCCC/C=C/12,.,.,.,1,.,.,
COc1ccc(-n2c(SCC(=O)Nc3ccc(S(=O)(=O)Nc4nccs4)cc3)nnc2-c2cccs2)cc1,.,.,.,73*,72*,33*,DNA CAG DR=i
O=C(O)c1ccc(NC2=C/C(=N/S(=O)(=O)c3ccccc3)c3ccccc3C2=O)cc1,-19,5,.,61*,38*,11*,
